Assay results taken from ChEMBL document CHEMBL5113533 (J Med Chem, 2022).
pIC50: −log10 of the molar value. Activity calls are given as the source filed them.

What was measured:
[1] = system: THP-1; assay: Antiinflammatory activity against LPS-stimulated human THP-1 cells assessed reduction in TNFalpha level pretreated at 5 uM for 1 hr followed by LPS stimulation and measured upto 24 hrs by ELISA analysis; assay type: functional, cell-based
Outline: (§1)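 THP-1 cells pre-treated with compound for 1 h (5 μM or 1 μM, depending on the compound), then stimulated with 100 ng/mL LPS. Culture supernatant was taken at 24 h, and TNF-α, IL-6 or IL-1β was measured by sandwich ELISA at 450 nm with 540 nm correction; four biological replicates.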

[2] = system: THP-1; assay: Antiinflammatory activity against LPS-stimulated human THP-1 cells assessed reduction in IL-1beta level pretreated at 5 uM for 1 hr followed by LPS stimulation and measured upto 24 hrs by ELISA analysis; assay type: functional, cell-based; outline: as §1
[3] = system: THP-1; assay: Antiinflammatory activity against LPS-stimulated human THP-1 cells assessed reduction in IL-6 level pretreated at 5 uM for 1 hr followed by LPS stimulation and measured upto 24 hrs by ELISA analysis; assay type: functional, cell-based; outline: as §1
[4] = system: THP-1; assay: Antiinflammatory activity against LPS-stimulated human THP-1 cells assessed as blockage of inflammatory phenotype by measuring m/z ratio at 5 uM pretreated for 1 hr followed by LPS stimulation and measured upto 24 hrs; assay type: functional, cell-based
Outline: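 THP-1 cells at 1 million/mL, pre-treated with compound at 5 μM for 1 h in technical triplicate, then 100 ng/mL LPS for 24 h. Pellets frozen on dry ice, thawed, washed in 100 mM Tris–HCl pH 7.5 at 4 °C. MALDI-TOF MS read-out is the normalized m/z 4964/4632 ratio, with a 40% cutoff used for hit calling; three biological replicates.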

[5] = molecular target: Mitogen-activated protein kinase 14 (Homo sapiens) (UniProt Q16539); assay: Binding affinity to P38alpha (unknown origin) measured at 0.05 to 333.33 nM after 600 secs by SPR analysis; details: dose 0.05-333.33 nM, time 600.0 sec
Sequence of Mitogen-activated protein kinase 14 (Homo sapiens) (Q16539 whole entry): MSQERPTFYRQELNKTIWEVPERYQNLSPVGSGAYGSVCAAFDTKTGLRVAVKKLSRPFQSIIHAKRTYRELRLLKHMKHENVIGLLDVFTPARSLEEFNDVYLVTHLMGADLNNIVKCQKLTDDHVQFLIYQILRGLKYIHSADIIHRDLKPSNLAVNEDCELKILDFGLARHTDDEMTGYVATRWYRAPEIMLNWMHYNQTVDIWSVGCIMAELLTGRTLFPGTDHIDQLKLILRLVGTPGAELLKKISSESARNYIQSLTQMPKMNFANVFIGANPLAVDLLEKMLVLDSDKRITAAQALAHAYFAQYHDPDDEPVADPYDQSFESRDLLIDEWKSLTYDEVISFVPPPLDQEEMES
Outline: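 Biotinylated avidin-p38α was captured on a streptavidin chip from 50 μg/mL, reaching about 7719 RU. A 10-point series (0.05–333.33 nM) ran multicycle at 2 °C against a control surface: 90 s injection at 30 μL/min, then 600 s dissociation.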

[6] = system: OCI-AML2; assay: Inhibition of MK2 in Escherichia coli-stimulated human OCI-AML2 cells assessed as reduction inMK2 phosphorylation pretreated for 1 hr followed by Escherichia coli stimulation and measured up to 15 mins by western blot analysis; assay type: cell-based; details: time 1.15 hrs
[7] = system: THP-1; assay: Antiinflammatory activity against Escherichia coli induced human THP-1 cells assessed as reduction in proinflammatory phenotype at 5 uM for 1 hr followed by Escherichia coli stimulation and measured upto 24 hrs by MALDI-TOF MS analysis; assay type: functional, cell-based
Outline: (§2)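 THP-1 cells pre-treated with compound for 1 h, then infected with live E. coli (MOI 2), spun 500g 5 min, left 15 or 30 min for uptake, then 100 μg/mL gentamicin for 1 h and 20 μg/mL gentamicin thereafter, up to 24 h. Pellets frozen on dry ice, thawed, washed in 100 mM Tris–HCl pH 7.5 at 4 °C, and read by MALDI-TOF MS as the normalized m/z 4964/4632 ratio.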

[8] = molecular target: Mitogen-activated protein kinase 14 (Homo sapiens) (UniProt Q16539); details: THP-1, dose 5.0 µM, time 1.15 hrs
[9] = system: THP-1; assay: Antiinflammatory activity against LPS-stimulated human THP-1 cells assessed as reduction in IL-1beta level pretreated for 1 hr followed by LPS stimulation and measured upto 24 hrs by ELISA analysis; assay type: functional, cell-based; outline: as §1
[10] = system: Acute myeloid leukemic cell; assay: Antiinflammatory activity against LPS-stimulated patient derived primary AML cells assessed reduction in TNFalpha level measured at 24 hrs by ELISA analysis; assay type: functional, cell-based; details: Homo sapiens
Outline: (§3)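 CD14+ monocytes from healthy-donor blood (Lymphoprep, then pan-monocyte isolation) or patient AML cells (cultured in IMDM with 20% FBS, IL-3 and SCF). Cells pre-treated 1 h with 5 μM or 1 μM compound, then 100 ng/mL LPS; TNF-α in supernatant measured by ELISA at 24 h. Four (monocytes) or two (AML) biological replicates, error shown as SD.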

[11] = system: THP-1; assay: Inhibition of human Escherichia coli stimulated monocyte activation in human THP-1 cells assessed as upregulation of MMP9 expression level at 5 uM pretreated for 1 hr and measured up to 24 hrs; assay type: functional, cell-based
Outline: (§4)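 THP-1 cells pre-treated 1 h with 5 μM compound, then live E. coli up to 24 h. Label-free quantitative proteomics: S-Trap digestion (TCEP reduction, N-ethylmaleimide alkylation, trypsin 2 h at 47 °C), Orbitrap LC–MS/MS with a 180 min gradient. Changes called at FDR <0.05 and 1.5-fold.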

[12] = system: THP-1; assay: Antiinflammatory activity against LPS-stimulated human THP-1 cells assessed as reduction in IL-6 level pretreated for 1 hr followed by LPS stimulation and measured upto 24 hrs by ELISA analysis; assay type: functional, cell-based; outline: as §1
[13] = system: THP-1; assay: Inhibition of human Escherichia coli stimulated monocyte activation in human THP-1 cells assessed as suppression of CD11c expression level at 5 uM pretreated for 1 hr and measured up to 24 hrs by flow cytometric analysis; assay type: functional, cell-based
[14] = system: THP-1; assay: Antiinflammatory activity against LPS-stimulated human THP-1 cells assessed as reduction in TNFalpha level pretreated for 1 hr followed by LPS stimulation and measured upto 24 hrs by ELISA analysis; assay type: functional, cell-based; outline: as §1
[15] = system: THP-1; assay: Inhibition of human Escherichia coli stimulated monocyte activation in human THP-1 cells assessed as decrease in TLR2 expression level at 5 uM pretreated for 1 hr and measured up to 24 hrs; assay type: functional, cell-based; outline: as §4
[16] = system: THP-1; assay: Inhibition of P38 MAPK pathway in Escherichia coli-stimulated human THP-1 cells assessed as reduction in IL-1beta expression at 5 uM pretreated for 1 hr followed by Escherichia coli stimulation and measured upto 24 hrs by ELISA analysis
Outline: (§5)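 THP-1 cells pre-treated 1 h with 5 μM compound, then infected with live E. coli (MOI 2), followed by gentamicin killing of extracellular bacteria. TNF-α, IL-6 or IL-1β in supernatant measured by ELISA at 24 h, absorbance at 450 nm with 540 nm correction.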

[17] = system: OCI-AML2; assay: Antiinflammatory activity against Escherichia coli-stimulated human OCI-AML2 cells assessed reduction in IL-6 level measured at 24 hrs by ELISA analysis; assay type: functional, cell-based
Outline: (§6)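 OCI-AML2 cells stimulated with live E. coli (MOI 2, gentamicin protection). TNF-α, IL-6 and IL-1β in culture supernatant measured by ELISA at 24 h post-treatment, 450 nm with 540 nm correction, four biological replicates.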

[18] = molecular target: MAP kinase-activated protein kinase 2 (Homo sapiens) (UniProt P49137); assay: Inhibition of MK2 in Escherichia coli -stimulated human THP-1 cells assessed as reduction in p38alpha MAPK phosphorylation at 5 uM pretreated for 1 hr followed by Escherichia coli stimulation and measured up to 15 mins by western blot analysis; assay type: cell-based; details: time 1.15 hrs
Sequence of MAP kinase-activated protein kinase 2 (Homo sapiens) (P49137 whole entry, looked up): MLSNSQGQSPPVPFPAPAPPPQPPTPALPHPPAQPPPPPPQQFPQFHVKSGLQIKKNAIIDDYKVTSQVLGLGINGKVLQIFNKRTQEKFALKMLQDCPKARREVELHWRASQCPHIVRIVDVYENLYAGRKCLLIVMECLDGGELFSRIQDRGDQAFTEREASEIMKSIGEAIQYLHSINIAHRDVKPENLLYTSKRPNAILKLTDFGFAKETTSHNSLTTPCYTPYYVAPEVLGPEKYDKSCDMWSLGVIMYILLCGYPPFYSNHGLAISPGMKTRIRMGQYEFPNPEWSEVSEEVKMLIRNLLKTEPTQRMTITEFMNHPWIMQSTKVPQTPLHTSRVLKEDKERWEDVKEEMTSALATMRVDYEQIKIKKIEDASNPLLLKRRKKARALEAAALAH

[19] = system: THP-1; assay: Inhibition of human Escherichia coli stimulated monocyte activation in human THP-1 cells assessed as suppression of CD14 expression level at 5 uM pretreated for 1 hr and measured up to 24 hrs; assay type: functional, cell-based
[20] = system: OCI-AML2; assay: Antiinflammatory activity against Escherichia coli-stimulated human OCI-AML2 cells assessed reduction in IL-1beta level measured at 24 hrs by ELISA analysis; assay type: functional, cell-based; outline: as §6
[21] = system: THP-1; assay: Inhibition of human Escherichia coli stimulated monocyte activation in human THP-1 cells assessed as increase in ROCK1 expression level at 5 uM pretreated for 1 hr and measured up to 24 hrs; assay type: functional, cell-based; outline: as §4
[22] = system: THP-1; assay: Inhibition of human Escherichia coli stimulated monocyte activation in human THP-1 cells assessed as decrease in CD14 expression level at 5 uM pretreated for 1 hr and measured up to 24 hrs; assay type: functional, cell-based
[23] = system: THP-1; assay: Inhibition of cell adhesion in human Escherichia coli stimulated-THP-1 cells by crystal violet staining based assay; assay type: functional
Outline: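 E. coli-stimulated THP-1 cells washed twice with PBS, fixed 15 min in 4% paraformaldehyde, stained 10 min with 5 mg/mL crystal violet, lysed 30 min in 2% SDS. Absorbance read at 550 nm; four biological replicates.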

[24] = system: THP-1; assay: Inhibition of human Escherichia coli stimulated monocyte activation in human THP-1 cells assessed as decrease in MMP9 expression level at 5 uM pretreated for 1 hr and measured up to 24 hrs; assay type: functional, cell-based; outline: as §4
[25] = system: THP-1; assay: Inhibition of P38 MAPK pathway in Escherichia coli-stimulated human THP-1 cells assessed as reduction in IL-6 expression at 5 uM pretreated for 1 hr followed by Escherichia coli stimulation and measured up to 24 hrs by ELISA analysis; outline: as §5
[26] = system: THP-1; assay: Inhibition of human Escherichia coli stimulated monocyte activation in human THP-1 cells assessed as suppression of CD49a expression level at 5 uM pretreated for 1 hr and measured up to 24 hrs by flow cytometric analysis; assay type: functional, cell-based
[27] = system: THP-1; assay: Antiinflammatory activity against LPS-stimulated human THP-1 cells assessed as TNF-alpha secretion pretreated for 1 hr followed by LPS stimulation and measured upto 24 hrs by ELISA analysis; assay type: functional, cell-based; outline: as §1
[28] = system: THP-1; assay: Inhibition of human Escherichia coli stimulated monocyte activation in human THP-1 cells assessed as decrease in CD44 expression level at 5 uM pretreated for 1 hr and measured up to 24 hrs; assay type: functional, cell-based
[29] = system: NCI-H929; assay: Inhibition of MK2 in Escherichia coli-stimulated human NCI-H929 cells assessed as reduction in MK2 phosphorylation pretreated for 1 hr followed by Escherichia coli stimulation and measured up to 15 mins by western blot analysis; assay type: cell-based; details: time 1.15 hrs
[30] = system: THP-1; assay: Antiinflammatory activity against LPS-stimulated human THP-1 cells assessed as disappearance inflammatory phenotype at 5 uM pretreated for 1 hr followed by LPS stimulation and measured upto 24 hrs by ELISA analysis; assay type: functional, cell-based
[31] = system: Monocyte; assay: Antiinflammatory activity against LPS-stimulated human primary monocyte cells assessed reduction in TNFalpha level measured at 24 hrs by ELISA analysis; assay type: functional, cell-based; outline: as §3
[32] = system: THP-1; assay: Inhibition of P38 MAPK pathway in Escherichia coli-stimulated human THP-1 cells assessed as reduction in TNFalpha expression at 5 uM pretreated for 1 hr followed by Escherichia coli stimulation and measured up to 24 hrs by ELISA analysis; outline: as §5
[33] = system: THP-1; assay: Inhibition of human Escherichia coli stimulated monocyte activation in human THP-1 cells assessed as increase in Filamin-B expression level at 5 uM pretreated for 1 hr and measured up to 24 hrs; assay type: functional, cell-based; outline: as §4
[34] = system: THP-1; assay: Inhibition of human Escherichia coli stimulated monocyte activation in human THP-1 cells assessed as suppression of CD54 expression level at 5 uM pretreated for 1 hr and measured up to 24 hrs by flow cytometric analysis; assay type: functional, cell-based
[35] = system: THP-1; assay: Inhibition of human Escherichia coli stimulated monocyte activation in human THP-1 cells assessed as […] of CD44 expression level at 5 uM pretreated for 1 hr and measured up to 24 hrs; assay type: functional, cell-based
[36] = system: THP-1; assay: Inhibition of human Escherichia coli stimulated monocyte activation in human THP-1 cells assessed as decrease in IL-1beta expression level at 5 uM pretreated for 1 hr and measured up to 24 hrs; assay type: functional, cell-based; outline: as §4
[37] = system: THP-1; assay: Inhibition of human Escherichia coli stimulated monocyte activation in human THP-1 cells assessed as decrease in ICAM-1 expression level at 5 uM pretreated for 1 hr and measured up to 24 hrs; assay type: functional, cell-based
[38] = molecular target: Mitogen-activated protein kinase 14 (Homo sapiens) (UniProt Q16539); details: THP-1, dose 5.0 µM, time 1.15 hrs; remark: listed apart in the source
[39] = system: OCI-AML2; assay: Antiinflammatory activity against Escherichia coli-stimulated human OCI-AML2 cells assessed reduction in TNFalpha level measured at 24 hrs by ELISA analysis; assay type: functional, cell-based; outline: as §6
[40] = system: THP-1; assay: Antiinflammatory activity against Escherichia coli induced human THP-1 cells assessed as reduction in proinflammatory phenotype at 1 uM for 1 hr followed by Escherichia coli stimulation and measured upto 24 hrs by MALDI-TOF MS analysis; assay type: functional, cell-based; outline: as §2
[41] = molecular target: MAP kinase-activated protein kinase 2 (Homo sapiens) (UniProt P49137); assay: Inhibition of MK2 in Escherichia coli -stimulated human THP-1 cells assessed as reduction in p38alpha MAPK phosphorylation at 1 uM pretreated for 1 hr followed by Escherichia coli stimulation and measured up to 15 mins by western blot analysis; assay type: cell-based; details: time 1.15 hrs

CC[C@@H]1C(=O)N(C)c2cnc(Nc3ccc(C(=O)NC4CCN(C)CC4)cc3OC)nc2N1C1CCCC1
active: Activity [1] | Activity [2] | Activity [3] | Activity [4]

Cc1ccc(C(=O)Nc2ccc(CN3CCN(C)CC3)c(C(F)(F)F)c2)cc1C#Cc1cnc2cccnn12
active: Activity [5]

Cc1cn(-c2cc(NC(=O)c3ccc(C)c(Nc4nccc(-c5cccnc5)n4)c3)cc(C(F)(F)F)c2)cn1 [NILOTINIB]
active: inhibition [6] | Activity [7] | Activity [9] | Activity [10] | inhibition [11] | Activity [12] | inhibition [13] | Activity [14] | inhibition [15] | inhibition [16] | Activity [17] | inhibition [18] | inhibition [19] | Activity [20] | inhibition [21] | inhibition [22] | inhibition [23] | inhibition [24] | inhibition [25] | inhibition [26] | inhibition [28] | inhibition [29] | Activity [30] | Activity [31] | inhibition [32] | inhibition [33] | inhibition [34] | inhibition [35] | inhibition [36] | inhibition [37] | Activity [5] | Activity [39]
55.1 °C: Tm [8]
6.40: pIC50 [27]
60.7 °C: Tm [38]

CCN1CCN(Cc2ccc(NC(=O)c3ccc(C)c(Oc4ccnc5[nH]ccc45)c3)cc2C(F)(F)F)CC1
active: Activity [1] | Activity [2] | Activity [3] | Activity [4]

Cc1c(F)cc(C(=O)NC2CC2)cc1-c1ccc(C(=O)NCC(C)(C)C)cn1
active: Activity [40] | inhibition [41]
